≈ marks a conversion by molar mass, not a printed value. Calls of active or inactive are those of the source. The rule behind the calls is not given here.
How the values were obtained:
[1] = system: Enterococcus faecium; test: Bactericidal activity against vancomycin-resistant Enterococcus faecium ATCC 700221 clinical isolate preincubated for 20 hrs followed by TSA plating and measured after 18 hrs; type: functional
Summary of the method: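 MBC: 4 μL from wells with no growth in the MIC plate (Brain Heart Infusion broth, 37 °C, at least 20 h) spotted onto Tryptic Soy Agar. Read after at least 18 h at 37 °C.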

[2] = system: Staphylococcus aureus; test: Bactericidal activity against methicillin-resistant Staphylococcus aureus USA400 NRS123 clinical isolate preincubated for 20 hrs followed by TSA plating and measured after 18 hrs; type: functional
[3] = system: Staphylococcus aureus; test: Bacteriostatic activity against vancomycin-resistant Staphylococcus aureus VRS12 clinical isolate after 20 hrs by broth microdilution method; type: functional; conditions: VRS12, 20 h
Summary of the method: (§1)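 Broth microdilution MIC over 128 to 1 μg/mL, run alongside methicillin, linezolid and vancomycin. MIC taken as the lowest concentration with no visible growth.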

[4] = system: Staphylococcus aureus; test: Bactericidal activity against vancomycin-intermediate Staphylococcus aureus NRS1 clinical isolate preincubated for 20 hrs followed by TSA plating and measured after 18 hrs; type: functional
[5] = system: Staphylococcus aureus; test: Bacteriostatic activity against Staphylococcus aureus ATCC 25923 after 20 hrs by broth microdilution method; type: functional; conditions: ATCC 25923, 20 h; summary of the method: as §1
[6] = system: Staphylococcus aureus; test: Bactericidal activity against methicillin-resistant Staphylococcus aureus USA800 NRS387 clinical isolate preincubated for 20 hrs followed by TSA plating and measured after 18 hrs; type: functional
[7] = system: Staphylococcus aureus; test: Bactericidal activity against vancomycin-resistant Staphylococcus aureus VRS12 clinical isolate preincubated for 20 hrs followed by TSA plating and measured after 18 hrs; type: functional
[8] = system: Staphylococcus aureus; test: Bacteriostatic activity against methicillin-resistant Staphylococcus aureus USA500 NRS385 clinical isolate after 20 hrs by broth microdilution method; type: functional; conditions: USA500 NRS385, 20 h; summary of the method: as §1
[9] = system: Staphylococcus aureus; test: Bacteriostatic activity against methicillin-resistant Staphylococcus aureus ATCC 33592 after 20 hrs by broth microdilution method; type: functional; conditions: ATCC 33592, 20 h; summary of the method: as §1
[10] = system: Staphylococcus aureus; test: Bacteriostatic activity against methicillin-resistant Staphylococcus aureus USA700 NRS386 clinical isolate after 20 hrs by broth microdilution method; type: functional; conditions: USA700 NRS386, 20 h; summary of the method: as §1
[11] = system: Enterococcus faecalis; test: Bacteriostatic activity against vancomycin-resistant Enterococcus faecalis ATCC 51575 after 20 hrs by broth microdilution method; type: functional; conditions: ATCC 51575, 20 h; summary of the method: as §1
[12] = system: Staphylococcus aureus; test: Bacteriostatic activity against methicillin-resistant Staphylococcus aureus USA400 NRS123 clinical isolate after 20 hrs by broth microdilution method; type: functional; conditions: USA400 NRS123, 20 h; summary of the method: as §1
[13] = system: Staphylococcus aureus; test: Bactericidal activity against methicillin-resistant Staphylococcus aureus USA700 NRS386 clinical isolate preincubated for 20 hrs followed by TSA plating and measured after 18 hrs; type: functional
[14] = system: Staphylococcus aureus; test: Antibacterial activity against methicillin-resistant Staphylococcus aureus USA300 at 6 ug/ml preincubated up to12 hrs followed by agar plating and measured after 18 to 20 hrs by time-kill assay; type: functional, organism-based
[15] = system: Enterococcus faecium; test: Bacteriostatic activity against vancomycin-resistant Enterococcus faecium ATCC 700221 clinical isolate after 20 hrs by broth microdilution method; type: functional; conditions: ATCC 700221, 20 h
Summary of the method: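 Broth microdilution MIC over 128 to 1 μg/mL in Brain Heart Infusion broth, 37 °C for at least 20 h. MIC taken as the lowest concentration with no visible growth.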

[16] = system: Staphylococcus aureus; test: Bactericidal activity against methicillin-resistant Staphylococcus aureus USA500 NRS385 clinical isolate preincubated for 20 hrs followed by TSA plating and measured after 18 hrs; type: functional
[17] = system: Staphylococcus aureus; test: Bactericidal activity against methicillin-resistant Staphylococcus aureus USA300 NRS384 clinical isolate preincubated for 20 hrs followed by TSA plating and measured after 18 hrs; type: functional
[18] = system: Listeria monocytogenes; test: Bacteriostatic activity against Listeria monocytogenes ATCC 19115 after 20 hrs by broth microdilution method; type: functional; conditions: ATCC 19115, 20 h
Summary of the method: (§2)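 MIC by broth microdilution across 128 to 1 μg/mL in 96-well plates, 37 °C for at least 20 h. MIC is the lowest concentration with no visible growth.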

[19] = system: Staphylococcus aureus; test: Bacteriostatic activity against methicillin-resistant Staphylococcus aureus USA300 NRS384 clinical isolate after 20 hrs by broth microdilution method; type: functional; conditions: USA300 NRS384, 20 h; summary of the method: as §1
[20] = system: Staphylococcus aureus; test: Bactericidal activity against methicillin-resistant Staphylococcus aureus NRS119 clinical isolate preincubated for 20 hrs followed by TSA plating and measured after 18 hrs; type: functional
[21] = system: Enterococcus faecalis; test: Bacteriostatic activity against Enterococcus faecalis ATCC 29212 after 20 hrs by broth microdilution method; type: functional; conditions: ATCC 29212, 20 h; summary of the method: as §1
[22] = system: Staphylococcus aureus; test: Bacteriostatic activity against methicillin-resistant Staphylococcus aureus NRS119 clinical isolate after 20 hrs by broth microdilution method; type: functional; conditions: NRS119, 20 h; summary of the method: as §1
[23] = system: Staphylococcus aureus; test: Bacteriostatic activity against vancomycin-intermediate Staphylococcus aureus NRS1 clinical isolate after 20 hrs by broth microdilution method; type: functional; conditions: NRS1, 20 h; summary of the method: as §1
[24] = system: Escherichia coli; test: Bacteriostatic activity against AcrAB-tolC deficient Escherichia coli JW5503-1 after 20 hrs by broth microdilution method; type: functional; conditions: JW5503-1, 20 h; summary of the method: as §2
[25] = system: Escherichia coli; test: Bacteriostatic activity against Escherichia coli BW25113 after 20 hrs by broth microdilution method; type: functional; conditions: BW25113, 20 h; summary of the method: as §2
[26] = system: Staphylococcus aureus; test: Bacteriostatic activity against methicillin-resistant Staphylococcus aureus USA800 NRS387 clinical isolate after 20 hrs by broth microdilution method; type: functional; conditions: USA800 NRS387, 20 h; summary of the method: as §1
[27] = system: Staphylococcus aureus; test: Antibacterial activity against methicillin-resistant Staphylococcus aureus USA300 in BALB/c mouse wound infection model assessed as reduction in bacterial burden in wound at 2% administered topically bid for 5 days relative to control; type: functional; set-up: scale not given: the % may be the effect or the level left
Summary of the method: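 Female BALB/c mice, eight weeks old, n = 5 per group, injected intradermally with 40 μL of 1.32×10^9 CFU/mL MRSA USA300. Once an abscess or open wound formed, it was treated topically twice daily for five days with 2% agent in petroleum jelly, with vehicle as control. Wound tissue excised 12 h after the last dose, homogenized in PBS, diluted and plated on mannitol salt agar for 16 h or more at 37 °C. CFU reduction calculated against vehicle.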

`CN[C@H](CC(C)C)C(=O)N[C@H]1C(=O)N[C@@H](CC(N)=O)C(=O)N[C@H]2C(=O)N[C@H]3C(=O)N[C@H](C(=O)N[C@H](C(=O)O)c4cc(O)cc(O)c4-c4cc3ccc4O)[C@H](O)c3ccc(c(Cl)c3)Oc3cc2cc(c3O[C@@H]2O[C@H](CO)[C@@H](O)[C@H](O)[C@H]2O[C@H]2C[C@](C)(N)[C@H](O)[C@H](C)O2)Oc2ccc(cc2Cl)[C@H]1O` [VANCOMYCIN] was tested, and the MBC [1] was greater than 128 µg/mL, the MBC [2] was no more than 1 µg/mL and the MIC [3] was greater than 128 µg/mL. It also gave an MBC [4] of 4 µg/mL (≈ 2.76 µM), an MIC [5] of 1 to 2 µg/mL (≈ 0.69 to 1.38 µM) and an MBC [6] of 2 µg/mL (≈ 1.38 µM). For the same molecule, the MBC [7] was greater than 128 µg/mL, the MIC [8] was no more than 1 µg/mL and the MIC [9] was 1 to 2 µg/mL (≈ 0.69 to 1.38 µM). For the same molecule, the MIC [10] was no more than 1 µg/mL, the MIC [11] was greater than 128 µg/mL and the MIC [12] was no more than 1 µg/mL. For the same molecule, the MBC [13] was no more than 1 µg/mL, the Activity [14] was “Active” and the MIC [15] was greater than 128 µg/mL. For the same molecule, the MBC [16] was 2 µg/mL (≈ 1.38 µM), the MBC [17] was no more than 1 µg/mL and the MIC [18] was 1 µg/mL (≈ 0.69 µM). The MIC [19] was no more than 1 µg/mL, the MBC [20] was no more than 1 µg/mL and the MIC [21] was 2 µg/mL (≈ 1.38 µM). It also gave an MIC [22] of no more than 1 µg/mL.
With `CC(=O)NC[C@H]1CN(c2ccc(N3CCOCC3)c(F)c2)C(=O)O1` [LINEZOLID] the MBC [1] was 64 µg/mL (≈ 190 µM), the MIC [23] was no more than 1 µg/mL and the MBC [2] was 64 µg/mL (≈ 190 µM). It also gave an MIC [3] of no more than 1 µg/mL, an MBC [4] of 1 µg/mL (≈ 2.96 µM) and an MBC [6] of 128 µg/mL (≈ 379 µM). For the same molecule, the MBC [7] was 32 µg/mL (≈ 94.9 µM), the MIC [8] was no more than 1 µg/mL and the MIC [24] was 8 µg/mL (≈ 23.7 µM). For the same molecule, the MIC [25] was greater than 128 µg/mL, the MIC [10] was no more than 1 µg/mL and the MIC [26] was no more than 1 µg/mL. It also gave an MIC [12] of no more than 1 µg/mL, an MBC [13] of 128 µg/mL (≈ 379 µM) and an MIC [15] of no more than 1 µg/mL. It also gave an MBC [16] of 2 µg/mL (≈ 5.93 µM), an MBC [17] of 64 µg/mL (≈ 190 µM) and an MIC [19] of no more than 1 µg/mL. It also gave an MBC [20] of 32 µg/mL (≈ 94.9 µM) and an MIC [22] of 32 µg/mL (≈ 94.9 µM).
With `CC(=O)O[C@H]1C[C@@]2(C)[C@@H](C[C@@H](O)[C@H]3[C@@]4(C)CC[C@@H](O)[C@@H](C)[C@@H]4CC[C@@]32C)/C1=C(\CCC=C(C)C)C(=O)O` [FUSIDIC ACID] the Activity [27] was 77.91%.
